Source: paper PMC6931396 (Journal of medicinal chemistry, 2019)

What was measured:
[1] = test system: TOPFlash luciferase reporter (three wild-type Tcf4 binding sites) in β-catenin activated HEK293 cells; assay: TOPFlash luciferase reporter assay; assay type: cell-based; conditions: 24 h
Outline: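 HEK293 cells were co-transfected with FuGENE 6, using 45 ng TOPFlash or FOPFlash reporter plus 135 ng pcDNA3.1-β-catenin. Cells were grown 24 h in DMEM with 10% FBS at 37 °C, then treated with test compound at various concentrations. After 24 h, luciferase activity was read by a dual-luciferase system, normalized, and compared with DMSO-treated cells. Triplicate; unpaired two-tailed t-test.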

[2] = unless converted into the ester form; previous study; cited from earlier work
[3] = target: T1, β-catenin/Tcf PPI (human β-catenin residues 138–781 / fluorescein-labeled human Tcf4 residues 7–51) (Homo sapiens, UniProt P35222); assay type: binding
T1 sequence (P35222 138-781): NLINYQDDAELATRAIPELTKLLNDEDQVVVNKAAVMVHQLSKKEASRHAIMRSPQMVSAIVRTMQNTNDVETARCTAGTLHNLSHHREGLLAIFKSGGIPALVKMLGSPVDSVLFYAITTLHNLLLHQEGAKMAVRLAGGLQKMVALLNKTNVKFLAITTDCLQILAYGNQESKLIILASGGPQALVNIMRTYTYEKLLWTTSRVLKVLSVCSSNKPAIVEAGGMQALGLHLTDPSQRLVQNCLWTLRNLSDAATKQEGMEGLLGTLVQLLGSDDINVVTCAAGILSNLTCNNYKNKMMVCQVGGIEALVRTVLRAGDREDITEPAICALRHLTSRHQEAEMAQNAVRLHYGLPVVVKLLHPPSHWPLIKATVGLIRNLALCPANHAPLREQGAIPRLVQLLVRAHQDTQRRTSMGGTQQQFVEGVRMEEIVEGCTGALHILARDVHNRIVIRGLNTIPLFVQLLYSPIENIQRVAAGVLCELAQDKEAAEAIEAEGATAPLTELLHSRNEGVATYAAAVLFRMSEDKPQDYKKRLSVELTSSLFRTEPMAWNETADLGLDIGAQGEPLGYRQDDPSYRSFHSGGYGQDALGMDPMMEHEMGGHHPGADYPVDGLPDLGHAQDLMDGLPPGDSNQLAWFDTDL

SW480 cells = assay: HPLC–MS based cell bioavailability assay; assay type: in vitro ADME; conditions: for cell-bound concentration: 37 °C, 3 h incubation in 5 mL DMEM with 10% FBS, input concentration 25 μM
[4] = test system: β-catenin/Tcf PPI in HCT116 cells; assay: Co-IP in HCT116 cells, β-catenin/Tcf; assay type: cell-based; conditions: HCT116 cells treated 24 h
[5] = test system: β-catenin/E-cadherin PPI in HCT116 cells; assay: Co-IP in HCT116 cells, β-catenin/E-cadherin; assay type: cell-based; conditions: concentrations sufficient to disrupt β-catenin/Tcf PPI
[6] = test system: β-catenin/APC PPI in HCT116 cells; assay: Co-IP in HCT116 cells, β-catenin/APC; assay type: cell-based; conditions: concentrations sufficient to disrupt β-catenin/Tcf PPI
TNBC MDA-MB-231 cells [7] = assay: Scratch wound healing assay; assay type: cell-based, human; conditions: 10 μM, 10% serum, mitomycin 10 μg/mL, 14 h
Outline: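 Wounds were scraped with a sterile 200 µL pipette tip into ~70–80% confluent MDA-MB-231 monolayers. Cells were kept in DMEM with 10% FBS plus 10 µg/mL mitomycin to block proliferation, with test compound or vehicle (0.2% DMSO). Wounds were imaged immediately and at 14 h. […] Mean ± SD, n=3.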

TNBC MDA-MB-231 cells [8] = assay: Matrigel invasion assay; assay type: cell-based, human; conditions: 10 μM, 24 h

CCOC(=O)CC[C@H](NC(=O)[C@H](CC(=O)OCC)NC(=O)[C@H](Cc1ccc2ccccc2c1)NC(=O)c1cc2cc(OC)ccc2[nH]1)C(=O)OC [(Et)-15]
TOPFlash luciferase activity ([1]; concentration of up to 200 μM): did not inhibit

COC(=O)[C@H](CCC(=O)O)NC(=O)[C@H](CC(=O)O)NC(=O)[C@H](Cc1ccc2ccccc2c1)NC(=O)Cc1cc2cc(Cl)ccc2[nH]1 [Compound 1]
activity in cell-based assays [2]: almost inactive

COC(=O)[C@H](CCC(=O)O)NC(=O)[C@H](CC(=O)O)NC(=O)[C@H](Cc1ccc2ccccc2c1)NC(=O)Cc1c[nH]c2ccc(Cl)cc12 [Compound 2]
inhibitory potency for β-catenin/Tcf PPI in words [3]: great loss of potency

COC(=O)[C@H](CCC(=O)O)NC(=O)[C@H](CC(=O)O)NC(=O)[C@H](Cc1ccc2ccccc2c1)NC(=O)Cc1c[nH]c2cc(Cl)ccc12 [Compound 3]
inhibitory potency for β-catenin/Tcf PPI in words [3]: great loss of potency

COC(=O)[C@H](CCC(=O)O)NC(=O)[C@H](CC(=O)O)NC(=O)[C@H](Cc1ccc2ccccc2c1)NC(=O)c1cc2c(Cl)cc(Cl)cc2[nH]1 [Compound 19]
potency improvement over 9 [3]: ~ 3 fold

O=C(O)CC[C@H](NC(=O)[C@H](CC(=O)O)NC(=O)[C@H](Cc1ccc2ccccc2c1)NC(=O)c1cc2cc(Cl)ccc2[nH]1)C(=O)Nc1ccccc1 [Compound 21, (S)-4-((S)-3-Carboxy-2-((S)-2-(5-chloro-1H-indole-2-carboxamido)-3-(naphthalen-2-yl)propanamido)propanamido)-5-oxo-5-(phenylamino)pentanoic Acid]
potency improvement over 9 [3]: 3.4 fold

O=C(O)CC[C@H](NC(=O)[C@H](Cc1nn[nH]n1)NC(=O)[C@H](Cc1ccc2ccccc2c1)NC(=O)c1cc2cc(Cl)ccc2[nH]1)C(=O)Nc1ccc(OC(F)(F)F)cc1 [Compound 53, (S)-4-((S)-2-((S)-2-(5-Chloro-1H-indole-2-carboxamido)-3-(naphthalen-2-yl)propanamido)-3-(2H-tetrazol-5-yl)propanamido)-5-oxo-5-((4-(trifluoromethoxy)phenyl)amino)pentanoic Acid]
cell-bound concentration (SW480 cells): 0.17 nmol/million SW480 cells

NC(=O)CC[C@H](NC(=O)[C@H](Cc1nn[nH]n1)NC(=O)[C@H](Cc1ccc2ccccc2c1)NC(=O)c1cc2cc(Cl)ccc2[nH]1)C(=O)Nc1ccc(OC(F)(F)F)cc1 [Compound 55, (S)-2-((S)-2-((S)-2-(5-Chloro-1H-indole-2-carboxamido)-3-(naphthalen-2-yl)propanamido)-3-(2H-tetrazol-5-yl)propanamido)-N^1-(4-(trifluoromethoxy)phenyl)pentanediamide]
TOPFlash luciferase activity ([1]; different concentrations): suppressed the TOPFlash luciferase activities in dose-dependent manners

CCOC(=O)CC[C@H](NC(=O)[C@H](Cc1nn[nH]n1)NC(=O)[C@H](Cc1ccc2ccccc2c1)NC(=O)c1cc2cc(Cl)ccc2[nH]1)C(=O)Nc1ccc(OC(F)(F)F)cc1 [Compound 56, Ethyl (S)-4-((S)-2-((S)-2-(5-Chloro-1H-indole-2-carboxamido)-3-(naphthalen-2-yl)propanamido)-3-(2H-tetrazol-5-yl)-propanamido)-5-oxo-5-((4-(trifluoromethoxy)phenyl)amino)-pentanoate]
TOPFlash luciferase activity ([1]; different concentrations): suppressed the TOPFlash luciferase activities in dose-dependent manners | inhibition of β-catenin/Tcf PPI (co-IP) [4]: dose-dependently inhibited | effect on β-catenin/E-cadherin PPI (co-IP) [5]: had no effect | effect on β-catenin/APC PPI (co-IP) [6]: had no effect | inhibition of TNBC cell migration (TNBC MDA-MB-231 cells [7]): effectively inhibit | inhibition of TNBC cell invasion (TNBC MDA-MB-231 cells [8]): effectively inhibit | cell-bound concentration (SW480 cells): 1.4 nmol/million SW480 cells | transformation into 53 (SW480 cells; 24 h incubation with SW480 cells in 5 mL DMEM with 10% FBS): did not transform into 53
